# Key:
# [1] = species on record: Homo sapiens; assay: Selectivity index, ratio of IC50 for human recombinant BuChE to IC50 for human recombinant AChE
# [2] = biological target: Cholinesterase (Homo sapiens, UniProt P06276); assay: Inhibition of human recombinant BuChE using butyrylthiocholine iodide substrate incubated for 15 mins by spectrophotometry based Ellman's method
# [3] = biological target: Acetylcholinesterase (Homo sapiens, UniProt P22303); assay: Inhibition of human recombinant AChE using acetylthiocholine iodide substrate incubated for 15 mins by spectrophotometry based Ellman's method
# [4] = tested on: Rattus norvegicus; assay: Antagonism of scopolamine-induced passive avoidance in Wistar rat assessed as latency of visiting dark box measured for 5 mins at 1 mg/kg, po dosed 30 mins after scopolamine challenge and measured 1 hr post dose; assay type: functional
# Procedure, shortened: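 Rats, 10 per compound. Scopolamine 1 mg/kg ip given 30 min before the test compound (1 mg/kg oral). One hour after dosing, rats placed in the illuminated compartment with the door closed for 30 s habituation. Door then opens automatically and latency to enter the dark box is timed over 5 min. Antagonism (%) is scaled against the latency difference between no-scopolamine and scopolamine-only groups, taken as 100%.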
# [5] = species on record: Homo sapiens; assay: Selectivity index, ratio of IC50 for human recombinant AChE to IC50 for human recombinant BuChE
# Procedure, shortened: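 Modified Ellman assay in Tris-HCl pH 8.0 with DTNB (0.34 mM final). Human recombinant AChE (0.4 U/mL solution) with acetylthiocholine iodide; human recombinant BuChE (1.6 U/mL solution) with butyrylthiocholine iodide (1.5 mM final). 15 min at 27 °C, read at 412 nm against enzyme-free blank and inhibitor-free control, in triplicate. IC50s fitted by sigmoidal Hill slope; ratio of the two IC50s.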
# Cholinesterase, sequence (P06276 whole entry): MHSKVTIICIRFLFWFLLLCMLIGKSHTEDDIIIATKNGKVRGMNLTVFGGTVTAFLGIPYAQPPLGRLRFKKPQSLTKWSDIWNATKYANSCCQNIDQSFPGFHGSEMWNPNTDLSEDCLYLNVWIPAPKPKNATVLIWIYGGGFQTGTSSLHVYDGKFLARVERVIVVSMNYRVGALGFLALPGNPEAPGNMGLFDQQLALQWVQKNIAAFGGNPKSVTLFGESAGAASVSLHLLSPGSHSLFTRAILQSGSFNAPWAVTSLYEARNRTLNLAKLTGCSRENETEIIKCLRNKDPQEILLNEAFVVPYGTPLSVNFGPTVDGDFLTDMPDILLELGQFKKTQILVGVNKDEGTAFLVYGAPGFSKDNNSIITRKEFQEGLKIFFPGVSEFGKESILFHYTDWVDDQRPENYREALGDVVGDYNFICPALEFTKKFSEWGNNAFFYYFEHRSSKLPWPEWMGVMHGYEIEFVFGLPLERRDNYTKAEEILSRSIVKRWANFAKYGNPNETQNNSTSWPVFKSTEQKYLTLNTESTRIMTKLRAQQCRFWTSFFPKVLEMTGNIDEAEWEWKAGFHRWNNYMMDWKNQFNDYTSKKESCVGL
# Acetylcholinesterase, sequence (P22303 whole entry): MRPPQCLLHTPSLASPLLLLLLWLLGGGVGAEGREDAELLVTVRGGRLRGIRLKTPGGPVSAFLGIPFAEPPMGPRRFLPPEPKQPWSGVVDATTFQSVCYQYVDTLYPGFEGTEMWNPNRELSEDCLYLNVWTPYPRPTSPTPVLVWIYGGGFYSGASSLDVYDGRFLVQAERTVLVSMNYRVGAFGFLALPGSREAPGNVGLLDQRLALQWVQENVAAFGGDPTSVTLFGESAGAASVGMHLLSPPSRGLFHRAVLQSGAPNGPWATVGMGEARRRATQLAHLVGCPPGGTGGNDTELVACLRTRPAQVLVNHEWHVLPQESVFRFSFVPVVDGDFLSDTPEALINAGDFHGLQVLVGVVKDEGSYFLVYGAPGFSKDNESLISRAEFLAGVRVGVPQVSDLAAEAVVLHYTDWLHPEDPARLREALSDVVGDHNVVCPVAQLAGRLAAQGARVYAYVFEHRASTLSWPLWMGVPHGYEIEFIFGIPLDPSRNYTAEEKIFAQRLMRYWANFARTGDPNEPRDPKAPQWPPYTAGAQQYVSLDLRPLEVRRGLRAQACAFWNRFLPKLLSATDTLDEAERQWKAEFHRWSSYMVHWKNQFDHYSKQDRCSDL
Structure (SMILES),Ratio IC50 [1],IC50 [2] [µM],IC50 [3] [µM],inhibition in vivo at 1 mg/kg [4] [%],Ratio IC50 [5]
O=c1oc2cc(OCCN3CCC(Cc4ccccc4)CC3)ccc2c2c1CCCC2,> 5,> 40,8.1,,
CN(CCCOc1ccc2c3c(c(=O)oc2c1)CCCC3)Cc1ccccc1,7.6,15.9,2.1,,
C[C@@H](c1ccc2c(c1)oc(=O)c1ccccc12)N(C)C,2.1,,,71,
CN(CCOc1ccc2c3c(c(=O)oc2c1)CCCC3)Cc1ccccc1,> 14,> 40,2.8,,
COc1cccc(CN(C)CCOc2ccc3c(c2)oc(=O)c2ccccc23)c1,1.8,33.2,18.4,,
COc1cccc(CC2CCN(CCCCOc3ccc4c5c(c(=O)oc4c3)CCCC5)CC2)c1,2,27.8,13.7,,
CN(CCCCOc1ccc2c3c(c(=O)oc2c1)CCCC3)Cc1ccccc1,18.9,18.9,1,65,
COc1cccc(CN(C)CCCCOc2ccc3c(c2)oc(=O)c2ccccc23)c1,2.1,17.6,8.3,,
COc1cccc(CN2CCN(CCCOc3ccc4c5c(c(=O)oc4c3)CCCC5)CC2)c1,2.9,18.4,6.2,,
O=c1oc2cc(OCCCN3CCC(Cc4ccccc4)CC3)ccc2c2ccccc12,5.2,21.3,4.1,,
COc1cccc(CC2CCN(CCOc3ccc4c(c3)oc(=O)c3ccccc34)CC2)c1,> 1,> 40,29.3,,
O=c1oc2cc(OCCN3CCN(Cc4ccccc4)CC3)ccc2c2c1CCCC2,24.6,32,1.3,,
COc1cccc(CC2CCN(CCOc3ccc4c5c(c(=O)oc4c3)CCCC5)CC2)c1,> 1,> 40,37.2,,
COc1cc(C(C)N(C)C)c2c(c1)oc(=O)c1ccccc12 (racemic),1.6,,,,
O=c1oc2cc(OCCN3CCC(Cc4ccccc4)CC3)ccc2c2ccccc12,> 2,> 40,20,,
CC(c1cc(O)cc2oc(=O)c3ccccc3c12)N(C)C (racemic),> 1,> 40,,,
CN(CCCOc1ccc2c(c1)oc(=O)c1ccccc12)Cc1ccccc1,1.7,14.9,8.5,,
O=c1oc2cc(OCCCCN3CCC(Cc4ccccc4)CC3)ccc2c2c1CCCC2,2.2,20.1,9.2,,
COc1cccc(CC2CCN(CCCCOc3ccc4c(c3)oc(=O)c3ccccc34)CC2)c1,> 1,> 40,27.4,,
COc1cccc(CN2CCN(CCCCOc3ccc4c5c(c(=O)oc4c3)CCCC5)CC2)c1,2.7,23.4,8.7,,
COc1cc2c(cc1OC)C(=O)C(CC1CCN(Cc3ccccc3)CC1)C2 (configuration not stated) [DONEPEZIL],,,,58,
CCN(C)C(=O)Oc1cc(C(C)N(C)C)c2c(c1)oc(=O)c1ccccc12 (racemic),,,> 40,,> 4
COc1cccc(CN2CCN(CCCOc3ccc4c(c3)oc(=O)c3ccccc34)CC2)c1,> 2,> 40,18,,

Structure (SMILES),Ratio IC50 [1],IC50 [2] [µM],IC50 [3] [µM],inhibition in vivo at 1 mg/kg [4] [%],Ratio IC50 [5]
O=c1oc2cc(OCCCCN3CCN(Cc4ccccc4)CC3)ccc2c2c1CCCC2,2.3,14.6,6.4,,
CN(CCCCOc1ccc2c(c1)oc(=O)c1ccccc12)Cc1ccccc1,5.9,6.5,1.1,62,
CN(CCOc1ccc2c(c1)oc(=O)c1ccccc12)Cc1ccccc1,2.1,14.1,6.7,,
COc1cccc(CC2CCN(CCCOc3ccc4c(c3)oc(=O)c3ccccc34)CC2)c1,> 2,> 40,18.5,,
O=c1oc2cc(OCCCN3CCC(Cc4ccccc4)CC3)ccc2c2c1CCCC2,> 9,> 40,4.3,,
CCN(C)C(=O)Oc1cccc([C@H](C)N(C)C)c1 (racemic) [RIVASTIGMINE],,,,85,
COc1cccc(CN(C)CCOc2ccc3c4c(c(=O)oc3c2)CCCC4)c1,> 6,> 40,6,,
COc1cccc(CN(C)CCCOc2ccc3c4c(c(=O)oc3c2)CCCC4)c1,> 14,> 40,2.7,,
COc1cccc(CN2CCN(CCCCOc3ccc4c(c3)oc(=O)c3ccccc34)CC2)c1,> 1,> 40,21.3,,
COc1cc(C(C)N(C)C)cc2oc(=O)c3ccccc3c12 (racemic),7.5,,,71,
CC(c1ccc2c(c1)oc(=O)c1ccccc12)N(C)C (racemic),1.6,,,70,
COc1cccc(CN2CCN(CCOc3ccc4c5c(c(=O)oc4c3)CCCC5)CC2)c1,> 5,> 40,7.3,,
O=c1oc2cc(OCCN3CCN(Cc4ccccc4)CC3)ccc2c2ccccc12,13.4,12.1,0.9,,
COc1cccc(CC2CCN(CCCOc3ccc4c5c(c(=O)oc4c3)CCCC5)CC2)c1,> 8,> 40,4.9,,
O=c1oc2cc(OCCCN3CCN(Cc4ccccc4)CC3)ccc2c2c1CCCC2,3.4,3.1,0.9,58,
O=c1oc2cc(OCCCCN3CCC(Cc4ccccc4)CC3)ccc2c2ccccc12,> 2,> 40,14.2,,
CC(c1cc(O)c2c(c1)oc(=O)c1ccccc12)N(C)C (racemic),,,,49,4.5
O=c1oc2cc(OCCCN3CCN(Cc4ccccc4)CC3)ccc2c2ccccc12,4.6,3.7,0.8,85,
COc1cccc(CN(C)CCCOc2ccc3c(c2)oc(=O)c2ccccc23)c1,1.4,29.2,20.9,,
COc1cccc(CN(C)CCCCOc2ccc3c4c(c(=O)oc3c2)CCCC4)c1,> 23,> 40,1.7,,
O=c1oc2cc(OCCCCN3CCN(Cc4ccccc4)CC3)ccc2c2ccccc12,> 4,> 40,8.2,,
COc1cccc(CN2CCN(CCOc3ccc4c(c3)oc(=O)c3ccccc34)CC2)c1,> 3,> 40,11.4,,
